CHOP inh: inhibitors of CHOP induction in ER stress response; inhibition, % at 10 µM; actives 3.8% (n = 220,000); CHO-K1 CHOP-promoter luciferase, tunicamycin-induced, 15-18 h;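 active = compounds that reduced the stress-induced luciferase reporter signal by more than about 70% of percent inhibition, limit read from the data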;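 note: 0% = tunicamycin plus vehicle and 100% = wells without tunicamycin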
Arbovirus inh: antivirals against arbovirus infection | inhibition, % at 10 µM | arbovirus infection cell-based antiviral screen | actives 0.37% (n = 200,000); in the data active = inhibition above about 30%
PKD1 inh: inhibitors of human PKD1 kinase; PKD1 kinase fluorescence polarization assay; inhibition, % (no concentration beside the values); actives 0.056% (n = 200,000)
L major viab: Leishmania major promastigote growth inhibition. AID 1063. Leishmania major promastigotes, resazurin fluorescence viability. actives 9% (n = 200,000). inhibition, % at 10 µM;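 note: promastigotes grown with compound for 44 hours at 28 °C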
Rad51 HR inh: blocks human Rad51 in homologous recombination. hRad51 DNA strand exchange, fluorescence dequenching. AID 1385. inhibition, % at 10 µM. Q06609. actives 0.085% (n = 200,000);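 active = inhibition above 40% at the single screening dose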;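 note: 0% = DMSO control wells and 100% = blanks with heterologous ssDNA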
Target sequence (Q06609 whole entry, looked up): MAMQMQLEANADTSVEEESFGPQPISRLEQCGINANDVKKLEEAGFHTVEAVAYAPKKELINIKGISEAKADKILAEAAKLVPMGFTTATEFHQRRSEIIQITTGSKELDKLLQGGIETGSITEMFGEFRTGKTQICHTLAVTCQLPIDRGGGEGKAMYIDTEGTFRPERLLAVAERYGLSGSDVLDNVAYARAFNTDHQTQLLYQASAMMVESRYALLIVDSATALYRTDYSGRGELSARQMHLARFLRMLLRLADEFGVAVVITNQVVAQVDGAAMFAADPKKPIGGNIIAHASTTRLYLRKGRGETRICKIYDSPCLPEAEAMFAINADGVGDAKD
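Assay system: Human Rad51 nucleoprotein filaments preassembled on unlabelled ssDNA | Reagent: Donor/quencher-labelled 47-bp dsDNA substrate | Doses: One concentration, 10 µM final | Times: 37 °C 15-min filament assembly, 30-min compound preincubation, 15-min exchange | Technique: Fluorescein emission 520 nm, excitation 485 nm | Benchmarks: Plate control and blank wells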
Wee1 stabilizer: human Wee1 degradation inhibition, primary screen | actives 1.2% (n = 220,000) | P30291 | HeLa Luc-Wee1K328M stability, luciferase luminescence; 100% = proteasome inhibitor MG132 effect | reporter increase, % at 5 µM;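 active = activation above the mean of all tested compounds plus 3 SD, set per screening run, cut at about 8.8% in these data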;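 note: cells exposed to compound for 20 h before luminescence read; 0% = DMSO alone and 100% = MG132 at 30 µM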
The depositor's hits bear a star; . = no result shown. This is a sample that favours compounds with a hit; in the whole collection about 12% have one here. Cut-off read from the data, not from the text of the source, unless noted: active = inhibition above about 50%; inactive = the rest.

SMILES | CHOP inh | Arbovirus inh | PKD1 inh | L major viab | Rad51 HR inh | Wee1 stabilizer
Cc1cc(Cl)ccc1NC(=S)N1CCN(Cc2ccc3c(c2)OCO3)CC1 | 51 | 5 | -1 | 87* | 3 | 1
O=C(NCc1nc2ccccc2[nH]1)C1=C[C@@H](C2CCCCC2)C[C@@H](OCc2ccc(CO)cc2)O1 | 25 | 12 | 0 | 74* | -9 | 5
O=C(Cn1c(=O)oc2cc(S(=O)(=O)N3CCc4ccccc43)ccc21)N1CCCCC1 | 22 | 11 | 4 | 98* | 1 | 0
O=C(C[n+]1ccc(Cc2ccccc2)cc1)Nc1ccccc1 | 2 | 1 | -1 | -10 | 6 | -2
Cc1nc2ccccc2n1CCc1nc2c3ccccc3nc(SCC(=O)NCc3ccco3)n2n1 | 72* | 2 | 3 | 4 | 4 | 0
NC(=O)c1ccc(Oc2cccc3cccnc23)c([N+](=O)[O-])c1 | 13 | -2 | -4 | 3 | -5 | 0
COC(=O)c1ccc(CSc2nc3c(c(=O)n2-c2ccccc2)SCC3)o1 | 20 | -2 | -1 | 87* | -4 | -3
O=C(N/N=C/c1ccc(O)cc1)/C(=C/c1ccccc1)CCO | -9 | 5 | -9 | -7 | 18 | 2
CC1CCCN(CCOCCOc2ccc(Br)cc2Cl)C1 (stereo unspecified) | 7 | -34 | -7 | 97* | -3 | 0
O=C1C2ON(c3ccc(Cl)cc3)C(c3ccco3)C2C(=O)N1c1ccccc1 (stereo unspecified) | 74* | -3 | 3 | -7 | -2 | 0
Cc1ccc(N=C2NC(=O)/C(=C/C=C/c3ccco3)S2)cc1 | 32 | 25 | -3 | 1 | -61 | 1
Cc1cccc(NC(=O)CC23CC4CC(C2)CC(n2nnc(C)n2)(C4)C3)c1 | 10 | 0 | -2 | 55* | 7 | -2
CCc1ccc(-c2c(C)sc(NC(=O)C3CCC3)c2C#N)cc1 | -9 | 5 | -15 | 50* | 10 | -3
CC1CCC2(CC1)OCC1(CCC3(COC4(CCC(C)CC4)OC3)C1=O)CO2 (stereo unspecified) | 17 | 15 | -7 | -1 | 2 | -4
CC(C)(C)OC(=O)NCCCC[C@H](NC(=O)c1[nH]cnc1C(=O)Nc1ccc(CNC(=O)OC(C)(C)C)cc1)C(=O)OC(C)(C)C | 29 | . | . | . | -8 | .
Cc1c(CCOC(=O)C23CC4CC(CC(C4)C2)C3)sc[n+]1Cc1ccccc1 | -3 | -13 | 0 | 98* | . | 0
COc1cc(NC(=O)CSc2ncnc3c2cnn3Cc2ccccc2)cc(OC)c1 | -35 | 1 | -2 | 1 | 0 | 0
O=C(NCc1ccco1)C1CCCN1C(=O)Nc1ccccc1Cl (stereo unspecified) | 3 | 2 | -5 | -10 | -4 | -2
Cc1ccc(-c2csc(=S)[nH]2)cc1 | -13 | 1 | -1 | 25 | -16 | -4
O=C(N/N=C/c1cc([N+](=O)[O-])ccc1N1CCNCC1)c1ccc([N+](=O)[O-])cc1 | -9 | -9 | -7 | 86* | -6 | 1
N#CCCN(Cc1cccnc1)C(=S)NC1CC2C=CC1C2 (stereo unspecified) | 16 | . | . | . | 4 | -1
CC(NC(=O)COC(=O)Cc1ccc(-c2ccccc2)cc1)c1ccccc1 (stereo unspecified) | -26 | -1 | -6 | -2 | -22 | -2
CCC1CCCCN1c1cc(C)nc2cc(-c3cccc(C)c3)nn12 (stereo unspecified) | 87* | -18 | -10 | 16 | 0 | -2
Cc1cc(-n2c(C)cc(C(=O)CN3C(=O)NC4(CCCC4)C3=O)c2C)no1 | -28 | 0 | -1 | 5 | -7 | 5
Cc1cccc(NC(=O)COC(=O)c2cc3ccccc3oc2=O)c1 | 25 | -3 | 6 | -8 | 0 | 8.9*
SMILES | CHOP inh | Arbovirus inh | PKD1 inh | L major viab | Rad51 HR inh | Wee1 stabilizer
CCN(CC)S(=O)(=O)c1cc(NC(=O)c2n[nH]c(=O)c3ccccc23)ccc1C | 44 | -1 | -2 | 66* | 4 | -1
CCC1CCCCN1CCCNC(=O)c1cn(CC)c2ccc(S(=O)(=O)N3CCc4ccccc4C3)cc2c1=O (stereo unspecified) | -6 | -19 | 3 | 98* | -15 | -1
Cc1ccccc1N=C1SCC(=O)N1Cc1ccccc1 | 56 | 37* | 7 | 22 | . | 0
CC1CCN(CC(O)COC2CC(C)CCC2C(C)C)CC1 (stereo unspecified) | 21 | 16 | 0 | 90* | -9 | -4
Cc1cc(C)n2nc(-c3sccc3-n3c(C)ccc3C)cc2n1 | 76* | -8 | -7 | -1 | 7 | 0
Cc1ccc(S(=O)(=O)NCCC(=O)Nc2nnc(C)s2)cc1 | 14 | -2 | 4 | -6 | 6 | -1
COc1cccc(C(=O)Oc2c(CN3CCOCC3)cc(Cl)c3cccnc23)c1 | -58 | -11 | -7 | 100* | 1 | -1
CSc1ncccc1C(=O)Nc1nc2c(C)cccc2s1 | 86* | 0 | -12 | 69* | 6 | 3
CC1CCCCC1NC(=O)COC(=O)c1cc(=O)c2ccccc2o1 (stereo unspecified) | 6 | 6 | 5 | -5 | -3 | -2
Cc1cc(C(=O)Nc2cccc(S(=O)(=O)N3CCCCC3)c2)c2ccccc2n1 | 22 | 21 | -1 | 3 | 6 | 3
Cc1c(C(=O)O)c(C(=O)O)nc2ccc(N3CCOCC3)cc12 | -7 | 2 | -4 | 3 | -10 | -2
Cc1cccc(-n2nc(C)c3c(C(=O)O)cc(-c4cccs4)nc32)c1 | 0 | 42* | -4 | -1 | -11 | 3
CCN1CCCC1CNc1ncnc2c1[nH]c1ccc(Cl)cc12 (stereo unspecified) | -4 | -19 | 0 | 96* | -11 | 2
CCOc1ccc(NC(=O)NCC2CCN(c3ccc(OC)cc3)C2)cc1 (stereo unspecified) | 76* | -2 | -10 | 1 | 10 | -1
CCOC(=O)c1sc2ccccc2c1NC(=O)c1coc2ccccc2c1=O | 21 | 7 | -3 | 58* | 7 | -2
Cn1c(NCc2cc(Br)ccc2O)nc2ccccc21 | 0 | 1 | -18 | 22 | 3 | 3
S=C(NC1CCCCC1)NC1CC2CCC(C1)N2Cc1ccccc1 (stereo unspecified) | 22 | 2 | 0 | 90* | 0 | -2
COc1ccc(CN2CCCC(C(=O)N(C)Cc3ccccc3)C2)cc1OC (stereo unspecified) | -8 | -3 | 2 | 86* | 6 | 0
CC(C(=O)Nc1ccccc1-c1ccccc1)N1CCN(C(=O)c2ccccc2)CC1 (stereo unspecified) | -4 | . | . | . | . | 0
COc1cc(N2C(=O)C=CC2=O)c(OC)cc1Cl | -3 | . | . | . | 5 | -2
NNc1nc2ccc(Cl)cc2s1 | -14 | -20 | 8 | 6 | 6 | -1

Source: PubChem (several laboratories)
